Measurements taken from ChEMBL document CHEMBL4219082, “2-Arylthio-5-iodo pyrimidine derivatives as non-nucleoside HBV polymerase inhibitors” (Bioorg Med Chem, 2018).
Active and inactive are the calls of the source. No cut-off for these calls is given here.

What was measured:
[1] = Cytotoxicity against human HepG2.2.15 cells […] by MTT assay; assay type: cell-based, HepG2 2.2.15
Procedure, shortened: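 HepG2.2.15 cells were seeded at 2×10^5 cells/mL and dosed with graded compound concentrations after 24 h. Medium with compound was refreshed at 72 h, then cells were kept a further 72 h. MTT was added for 4 h, formazan was dissolved in DMSO and absorbance read at 490 nm. The value is CC50, the concentration giving 50% cytotoxicity.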

[2] = Selectivity index, ratio of CC50 for human HepG2.2.15 cells to EC50 for HBV infected in human HepG2.2.15 cells; assay type: toxicity, cell-based; settings: read-out: Ratio CC50/EC50
Procedure, shortened: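 Selectivity index is calculated as CC50/EC50. CC50 comes from an MTT assay and EC50 from qRT-PCR of intracellular HBV DNA. Both use HepG2.2.15 cells dosed for two 72 h periods with a medium renewal between them.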

[3] = (§1) Inhibition of DHBV DNA polymerase derived from infected duckling liver assessed as decrease in biotin-11-dUTP incorporation using poly (A)/oligo(dT)15 as template/primer after 1 hr by ELISA; set-up: species or system Duck hepatitis B virus
Procedure, shortened: (§2)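 Enzyme is DHBV polymerase from liver homogenate of infected ducklings. It was pelleted, and the 35% and 40% fractions of a sucrose density gradient were pooled and used at a "1/100" dilution of one liver's yield. Oligo(dT)15 primer is covalently immobilized on the plate. The mix contains 17.5 µg/ml poly(A), 8 µM dTTP, 2 µM biotin-11-dUTP, 5 mM DTT, 17 mM MgCl2, 65 µg/ml BSA, 50 mM Tris-HCl pH 8.3 and 75 mM KCl. Incubation is 1 h at 37 °C. After BSA blocking, streptavidin-alkaline phosphatase is added and PNPP signal is read after NaOH stop. Line 6 is tested at 100 µM and line 7 at 200 µM.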

Hepatitis B virus [4] = assay: Antiviral activity against HBV infected in human HepG2.2.15 cells assessed as inhibition of viral DNA levels at 20 uM […] by qRT-PCR analysis relative to control; assay type: functional
Procedure, shortened: (§3)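 HepG2.2.15 cells were seeded at 2×10^5 cells/mL and exposed to compound 24 h later. Compound-containing medium was renewed at 72 h and cells were kept another 72 h. After a PBS wash, intracellular HBV DNA was extracted from lysates and quantified by qRT-PCR. Line 1 gives the 50% inhibitory concentration; lines 2 and 3 test single concentrations of 10 µM and 20 µM.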

Duck hepatitis B virus [5] = assay: Inhibition of DHBV DNA polymerase derived from infected duckling liver assessed as decrease in biotin-11-dUTP incorporation using poly (A)/oligo(dT)15 as template/primer at 100 uM after 1 hr by ELISA relative to control; procedure, shortened: as §2
Hepatitis B virus [6] = assay: Antiviral activity against HBV infected in human HepG2.2.15 cells assessed as inhibition of viral DNA levels at 10 uM after […] by qRT-PCR analysis; assay type: functional, organism-based; procedure, shortened: as §3
Duck hepatitis B virus [7] = assay: Inhibition of DHBV DNA polymerase derived from infected duckling liver assessed as decrease in biotin-11-dUTP incorporation using poly (A)/oligo(dT)15 as template/primer at 200 uM after 1 hr by ELISA; procedure, shortened: as §2
Duck hepatitis B virus [8] = assay: as §1; procedure, shortened: as §2

Row | Compound | IC50 [3] | CC50 [1] | selectivity ratio [2] | other results
1 | N#Cc1ccc(CSc2nc(C(=O)N3CCCc4ccccc43)c(I)c(=O)[nH]2)cc1 | > 200 µM | > 100 µM | > 62 | 
2 | O=c1cc(Cc2cc(F)cc(F)c2)nc(SCc2ccc([N+](=O)[O-])cc2)[nH]1 |  |  |  | inhibition at 20 µM (Hepatitis B virus [4]): 32.9%; inhibition (Duck hepatitis B virus [5]): 16.1%
3 | COC(=O)c1ccc(CSc2nc(Cc3cc(C)cc(C)c3)c(I)c(=O)[nH]2)cc1 | 38.8 µM | 64.8 µM | 5 | 
4 | Cc1cc(C)cc(Cc2nc(SCc3ccc([N+](=O)[O-])cc3)[nH]c(=O)c2I)c1 | 33 µM | 39 µM | 5.9 | 
5 | O=c1[nH]c(SCc2ccc([N+](=O)[O-])cc2)nc(Cc2cc(F)cc(F)c2)c1I | 29.5 µM | > 100 µM | > 16 | 
6 | Cc1cc(C)cc(Cc2nc(SCCOc3ccc([N+](=O)[O-])cc3)[nH]c(=O)c2I)c1 | 56 µM | 96.6 µM | 14 | 
7 | N#Cc1ccc(CSc2nc(CN3CCCCC3)c(I)c(=O)[nH]2)cc1 |  |  |  | inhibition (Hepatitis B virus [6]): inactive; inhibition (Duck hepatitis B virus [7]): inactive
8 | N#Cc1ccc(CSc2nc(C(=O)NCCCc3ccccc3)c(I)c(=O)[nH]2)cc1 | > 200 µM | > 50 µM | > 30 | 
9 | COC(=O)c1ccc(CSc2nc(Cc3cc(C)cc(C)c3)cc(=O)[nH]2)cc1 |  |  |  | inhibition at 20 µM (Hepatitis B virus [4]): 13.3%; inhibition (Duck hepatitis B virus [5]): 3.66%
10 | O=C(O)P(=O)(O)O [FOSCARNET] | 6.54 µM |  |  | inhibition (Duck hepatitis B virus [8]): Dose-dependent effect
11 | N#Cc1ccc(CSc2nc(CN3CCc4ccccc4C3)c(I)c(=O)[nH]2)cc1 | 60.5 µM |  |  | 
12 | Nc1ccn([C@H]2CS[C@@H](CO)O2)c(=O)n1 |  | > 100 µM | > 164 | 
13 | CN1CCN(C(=O)c2nc(SCc3ccc(C#N)cc3)[nH]c(=O)c2I)CC1 |  | > 100 µM | > 38 | inhibition (Duck hepatitis B virus [7]): inactive
14 | CC(=O)c1ccc(CSc2nc(Cc3cc(C)cc(C)c3)c(I)c(=O)[nH]2)cc1 | 42.9 µM | 78.3 µM | 6.4 | 
15 | O=c1[nH]c(SCc2ccc([N+](=O)[O-])cc2)nc(Cc2ccccc2)c1I | 42.8 µM | 52.7 µM | 7 | 

Now from value to molecule, other results behind:

Row | IC50 [3] | Compound | CC50 [1] | selectivity ratio [2] | other results
16 | 104 µM | O=c1[nH]c(SCc2ccc([N+](=O)[O-])cc2)nc(Cn2nnc3ccccc32)c1I |  |  | inhibition (Hepatitis B virus [6]): inactive
17 | 35.6 µM | Cc1cc(C)cc(Cc2nc(SCc3ccc(C#N)cc3)[nH]c(=O)c2I)c1 | 43.2 µM | 6.1 | 
18 | 128 µM | N#Cc1ccc(CSc2nc(Cn3nnc4ccccc43)c(I)c(=O)[nH]2)cc1 |  |  | inhibition (Hepatitis B virus [6]): inactive
19 | 71.9 µM | Cc1cc(C)cc(Cc2nc(SCCc3ccc([N+](=O)[O-])cc3)[nH]c(=O)c2I)c1 | 66.6 µM | 6.8 | 
